The test system of assay [1] is Cavia porcellus. The experiment in a line: Relative ability to cause abortion in conscious guinea pigs compared to PGE-2. Format: functional.
The species named for assay [2] is Cavia porcellus. The experiment in a line: Relative spasmogenic potency in an in vitro guinea pig uteri assay. Format: functional.
For assay [3], the system named is Cavia porcellus. The experiment in a line: Percent protection against histamine-induced bronchoconstriction in conscious guinea pig. Format: functional. Set-up: concentration or dose not given beside the values.
Another assay has as its system Rattus norvegicus. The experiment in a line: Relative potency (50 ug/kg) for inhibition of pentagastrin-stimulated gastric acid secretion in anesthetized rats. Format: functional, Stomach.
Assay [4] deals with Mus musculus. The experiment in a line: Relative potency of compound versus PGE-2 (0.3-3.0mg/mL, iv)for induction of diarrhoea in conscious mice. Format: functional. The method in brief: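 Groups of six conscious mice, iv. Relative potency was estimated from concentration-response curves for diarrhea induction against PGE2 given at 0.3–3.0 mg/kg iv.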
Assay [5] concerns Canis familiaris. The experiment in a line: Compound versus PGE-2 (0.1 ug/kg, iv) was tested for effects on blood pressure in anesthetized dogs; Pressor. Format: functional, Canis lupus familiaris. An outline of the steps: (§1)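 Anesthetized dogs responsive to PGE2 (at least two per compound); iv dosing. Blood pressure threshold dose expressed relative to PGE2 reference at 0.1 μg/kg iv; direction noted as depressor (−) or pressor (+).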

Assay [6] relates to Canis familiaris. The experiment in a line: Compound versus PGE-2 (0.1 ug/kg, iv) was tested for effects on blood pressure in anesthetized dogs. Format: functional, Canis lupus familiaris. The method in brief:
as §1

For assay [7], the system named is Mus musculus. The experiment in a line: Relative potency of compound versus PGE-2 (0.3-3.0mg/mL, iv) for induction of diarrhoea in conscious mice; NE = no effect at one tenth the minimum effective dose for PGE-2. Format: functional, organism-based.
The subject of assay [8] is Canis familiaris. The experiment in a line: Compound versus PGE-2 (0.1 ug/kg, iv) was tested for effects on blood pressure in anesthetized dogs; Depressor. Format: functional, Canis lupus familiaris. The method in brief: as §1
The test system of assay [9] is Mus musculus. The experiment in a line: Relative potency of compound versus PGE-2 (0.3-3.0mg/mL, iv) for induction of diarrhoea in conscious mice; Depressor. Format: functional.
Assay [10] has as its system Mus musculus. The experiment in a line: Relative potency of compound versus PGE-2 (0.3-3.0mg/mL, iv) for induction of diarrhoea in conscious mice; NE = no effect at 10 times the ED50 for PGE-2. Format: functional, organism-based.

In the case of `CS(=O)(=O)NC(=O)CCC/C=C\C[C@H]1C(=O)C[C@@H](O)C1/C=C/[C@@H](O)COc1ccc(F)cc1` (stereo not given in full), the Relative potency came to 3000 with Cavia porcellus [1] and 120 in the assay listed under Cavia porcellus [2]. Besides, the Protection in the assay with Cavia porcellus [3] is given as 3%.

For `CS(=O)(=O)NC(=O)CCC/C=C\C[C@H]1C(=O)C[C@@H](O)C1/C=C/[C@@H](O)COc1cccc(Cl)c1` (stereo not given in full), the figures for the Relative potency with Cavia porcellus [1], in the assay listed under Cavia porcellus [2] and in the assay on Rattus norvegicus were 1000, 46 and 140, respectively. In addition, the Protection in the assay on Cavia porcellus [3] came to 28%.

Take `CS(=O)(=O)NC(=O)CCC/C=C\CC1=C(/C=C/[C@@H](O)COc2ccccc2)CCC1=O`: the Relative potency is on record as less than 100 in the assay with Cavia porcellus [1], 60 with Mus musculus [4], 1.2 in the assay filed under Cavia porcellus [2] and 80 in the assay on Rattus norvegicus. In addition, in the assay on Canis familiaris [5], the Relative threshold dose stood at 10. Further, the Protection with Cavia porcellus [3] turned out to be 0%.

Take `CS(=O)(=O)NC(=O)CCC/C=C\C[C@@H]1C(/C=C/[C@@H](O)COc2ccccc2)[C@H](O)C[C@@H]1O` (stereo not given in full): the values for the Relative potency with Cavia porcellus [1], in the assay listed under Cavia porcellus [2] and with Canis familiaris [6] were 1000, 10 and 10, respectively. The same compound showed a Protection in the assay with Cavia porcellus [3] of 3%.

`CS(=O)(=O)NC(=O)CCC/C=C\C[C@H]1C(=O)C[C@@H](O)C1/C=C/[C@@H](O)COc1cccc(C(F)(F)F)c1` (stereo not given in full): the Relative potency was less than 100 with Cavia porcellus [1], 0.5 in the assay filed under Cavia porcellus [2], less than 0.5 with Canis familiaris [6] and “No effect” with Mus musculus [7]. In addition, the Protection with Cavia porcellus [3] was 16%.

In the case of `CS(=O)(=O)NC(=O)CCC/C=C\C[C@H]1C(=O)C[C@@H](O)C1/C=C/[C@@H](O)COc1cccs1` (stereo not given in full), the results for the Relative potency in the assay on Cavia porcellus [1], in the assay filed under Cavia porcellus [2] and in the assay with Canis familiaris [6] were 300, 50 and 0.5, respectively. Further, the Protection in the assay on Cavia porcellus [3] was determined as 28%.

As for `CS(=O)(=O)NC(=O)CCC/C=C\C[C@H]1C(=O)C=CC1/C=C/[C@@H](O)COc1ccccc1` (stereo not given in full), the Relative threshold dose with Canis familiaris [8] amounted to 2.5. Also, the Relative potency with Cavia porcellus [1] was less than 100; in the assay on Mus musculus [4], 10; in the assay listed under Cavia porcellus [2], 0.2; with Rattus norvegicus, 200. In the assay on Cavia porcellus [3], this compound yielded a Protection of 9%.

As for `Cc1cccc(OC[C@H](O)/C=C/C2[C@H](O)CC(=O)[C@@H]2C/C=C\CCCC(=O)NS(C)(=O)=O)c1` (stereo not given in full), the Relative potency was 0.5 in the assay with Canis familiaris [8]; less than 1000 in the assay on Cavia porcellus [1]; 4 in the assay listed under Cavia porcellus [2]; 125 with Rattus norvegicus; “No effect” in the assay with Mus musculus [7]. Also, the Protection with Cavia porcellus [3] came out at 44%.

Turning to `CS(=O)(=O)NC(=O)CCC/C=C\C[C@H]1C(=O)C[C@@H](O)C1/C=C/[C@@H](O)CCc1ccccc1` (stereo not given in full), the Relative potency is 2.5 in the assay on Mus musculus [9], less than 100 in the assay on Cavia porcellus [1], 75 in the assay filed under Cavia porcellus [2] and 2.5 with Canis familiaris [6]. For the same compound, in the assay with Cavia porcellus [3], the Protection worked out at 0%.

Regarding `COc1ccc(OC[C@H](O)/C=C/C2[C@H](O)CC(=O)[C@@H]2C/C=C\CCCC(=O)NS(C)(=O)=O)cc1` (stereo not given in full), the Relative potency in the assay with Cavia porcellus [1] is less than 1000; in the assay listed under Cavia porcellus [2] it was 10; in the assay on Rattus norvegicus, 600; in the assay on Canis familiaris [6], less than 0.5. Besides, the Protection with Cavia porcellus [3] was determined as 13%.

Take `CS(=O)(=O)NC(=O)CCC/C=C\C[C@H]1C(=O)C[C@@H](O)C1/C=C/[C@@H](O)COc1ccc(Cl)cc1` (stereo not given in full): the Relative potency was found to be 0.5 in the assay with Canis familiaris [8], 10000 in the assay on Cavia porcellus [1], 90 in the assay filed under Cavia porcellus [2] and 1200 in the assay on Rattus norvegicus. Also, in the assay with Cavia porcellus [3], the Protection came out at 9%.

Regarding `O=C(CCC/C=C\C[C@H]1C(=O)C[C@@H](O)C1/C=C/[C@@H](O)COc1ccccc1)NS(=O)(=O)c1ccccc1` (stereo not given in full), the Relative potency in the assay on Cavia porcellus [1] is given as 1000; in the assay filed under Cavia porcellus [2] it was 5; in the assay with Rattus norvegicus it was 370; with Canis familiaris [6] it was less than 0.5. Further, the Protection in the assay on Cavia porcellus [3] was found to be 13%.

On to `CCCCC(C)(C)[C@H](O)/C=C/C1[C@H](O)CC(=O)[C@@H]1C/C=C\CCCC(=O)O` (stereo not given in full), for which the Relative threshold dose with Canis familiaris [8] amounted to 10. Also, the Relative potency was less than 100 in the assay with Cavia porcellus [1], 5300 with Mus musculus [4], 33 in the assay listed under Cavia porcellus [2] and 400 in the assay with Rattus norvegicus. In the assay on Cavia porcellus [3], this compound yielded a Protection of 41%.

Take `O=C(O)CCC/C=C\C[C@H]1C(=O)C[C@@H](O)C1/C=C/[C@@H](O)COc1ccccc1` (stereo not given in full): the Relative threshold dose in the assay with Canis familiaris [8] is recorded as 10. For the same compound, the Relative potency is reported as 300 with Cavia porcellus [1], 150 in the assay on Mus musculus [4], 75 in the assay filed under Cavia porcellus [2] and 530 in the assay on Rattus norvegicus. The compound also returned a Protection in the assay on Cavia porcellus [3] of 9%.

For the compound `CCS(=O)(=O)NC(=O)CCC/C=C\C[C@H]1C(=O)C[C@@H](O)C1/C=C/[C@@H](O)COc1ccccc1` (stereo not given in full), the Relative potency with Canis familiaris [8] worked out at 1; in the assay with Cavia porcellus [1] it was 3000; in the assay filed under Cavia porcellus [2] it was 85. Further, in the assay on Cavia porcellus [3], the Protection is reported as 9%.

In the case of `CS(=O)(=O)NC(=O)CCC/C=C\C[C@H]1C(=O)C[C@@H](O)[C@@H]1/C=C/[C@@H](O)COc1ccccc1` [SULPROSTONE], the Relative potency in the assay with Canis familiaris [8] is reported as 0.5; in the assay on Cavia porcellus [1], 3000; in the assay listed under Cavia porcellus [2] it was 115; with Rattus norvegicus it was 450. The compound further came in with a Protection in the assay with Cavia porcellus [3] of 10%.

On to `CCCCC[C@H](O)/C=C/[C@H]1[C@H](O)CC(=O)[C@@H]1C/C=C\CCCC(=O)O` [DINOPROSTONE], for which the Relative potency with Cavia porcellus [1], with Mus musculus [4], in the assay listed under Cavia porcellus [2] and in the assay on Rattus norvegicus was 100 throughout. In addition, the Protection in the assay on Cavia porcellus [3] is 100%.

In the case of `COc1cccc(OC[C@H](O)/C=C/C2[C@H](O)CC(=O)[C@@H]2C/C=C\CCCC(=O)NS(C)(=O)=O)c1` (stereo not given in full), the Relative potency in the assay with Cavia porcellus [1] is less than 1000; in the assay filed under Cavia porcellus [2] it was 1; in the assay with Rattus norvegicus, 0; in the assay with Canis familiaris [6], less than 0.5; in the assay on Mus musculus [10], “No effect”. In the assay on Cavia porcellus [3], the Protection stood at 25%.
